Laboratory results reported in ChEMBL document CHEMBL1149349, “Identification of novel pyrazole acid antagonists for the EP1 receptor” (Bioorg Med Chem Lett, 2006).
Values after ≈ are worked out from the molar mass of the structure shown.

How the values were obtained:
[1] = target: T1, Prostaglandin E2 receptor EP1 subtype (Homo sapiens, UniProt P34995); assay: Antagonist activity at EP1 receptor expressed in CHO-K1 cells assessed as inhibition of PGE2-stimulated calcium ion mobilization by FLIPR assay; assay type: functional, cell-based
T1 sequence (P34995 whole entry): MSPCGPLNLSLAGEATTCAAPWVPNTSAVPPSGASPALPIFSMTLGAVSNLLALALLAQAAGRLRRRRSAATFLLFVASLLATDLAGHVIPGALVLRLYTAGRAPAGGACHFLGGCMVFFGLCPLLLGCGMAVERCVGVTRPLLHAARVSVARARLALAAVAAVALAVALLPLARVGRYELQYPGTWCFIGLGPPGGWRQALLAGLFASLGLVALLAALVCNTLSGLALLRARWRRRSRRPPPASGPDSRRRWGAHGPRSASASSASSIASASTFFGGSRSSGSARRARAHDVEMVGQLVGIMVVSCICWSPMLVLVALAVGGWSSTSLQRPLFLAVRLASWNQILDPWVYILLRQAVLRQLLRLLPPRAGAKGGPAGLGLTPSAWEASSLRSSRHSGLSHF
Method in brief: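 Stably EP1- or EP3-transfected CHO-K1 whole cells loaded with the calcium-sensitive dye Fluo-3. Inhibition of PGE₂-evoked intracellular Ca²⁺ mobilisation measured, reported as pKi.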

[2] = target: T1, Prostaglandin E2 receptor EP1 subtype; assay: Displacement of [3H]PGE2 from EP1 receptor expressed in CHO-K1 cells; assay type: cell-based
Method in brief: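 Membranes from cells expressing the receptor, incubated with test compound and [³H]PGE₂ (3 nM final) for 30 min at 30 °C. Bound radioactivity read by liquid scintillation counting. Values are means of at least four experiments.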

[3] = target: Prostaglandin E2 receptor EP3 subtype (Homo sapiens) (UniProt P43115); assay: Inhibition of PGE2-induced intracellular Ca2+ mobilisation (FLIPR) at EP3 receptor expressed in CHO-K1 cells
[4] = Solubility at pH 7.4; assay type: physicochemical; settings: buffer
Cytochrome P450 1A2 = target: T2, Cytochrome P450 1A2 (Homo sapiens, UniProt P05177); assay: Inhibition of CYP450 1A2; assay type: ADME
T2 sequence (P05177 whole entry): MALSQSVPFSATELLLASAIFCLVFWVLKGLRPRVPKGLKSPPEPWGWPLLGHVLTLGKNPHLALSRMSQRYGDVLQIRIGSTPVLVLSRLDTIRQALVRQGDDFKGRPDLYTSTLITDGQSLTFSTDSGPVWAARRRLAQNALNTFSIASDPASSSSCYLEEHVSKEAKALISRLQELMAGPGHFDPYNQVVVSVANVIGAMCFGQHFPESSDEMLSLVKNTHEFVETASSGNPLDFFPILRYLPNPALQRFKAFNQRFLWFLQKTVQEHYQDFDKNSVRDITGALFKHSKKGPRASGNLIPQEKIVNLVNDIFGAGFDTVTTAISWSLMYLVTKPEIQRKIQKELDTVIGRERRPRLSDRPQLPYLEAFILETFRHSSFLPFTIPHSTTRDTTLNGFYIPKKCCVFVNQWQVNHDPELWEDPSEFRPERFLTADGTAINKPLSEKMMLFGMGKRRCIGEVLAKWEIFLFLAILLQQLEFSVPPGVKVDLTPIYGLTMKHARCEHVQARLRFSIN
Method in brief: (§1)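 In vitro CYP450 inhibition run by the Gentest protocol, with IC₅₀ determined for each isoform.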

Cytochrome P450 2C9 = Cytochrome P450 2C9 (Homo sapiens, UniProt P11712); assay: Inhibition of CYP450 2C9; assay type: ADME; method in brief: as §1
Cytochrome P450 2C19 = Cytochrome P450 2C19 (Homo sapiens, UniProt P33261); assay: Inhibition of CYP450 2C19; assay type: ADME; method in brief: as §1
Cytochrome P450 2D6 = Cytochrome P450 2D6 (Homo sapiens, UniProt P10635); assay: Inhibition of CYP450 2D6; assay type: ADME; method in brief: as §1
Cytochrome P450 3A4 = Cytochrome P450 3A4 (Homo sapiens, UniProt P08684); assay: Inhibition of CYP450 3A4; assay type: ADME; method in brief: as §1
Liver microsomes [5] = assay: Intrinsic clearance in rat liver microsome; assay type: ADME
Liver microsomes [6] = assay: Intrinsic clearance in human liver microsome; assay type: ADME
[7] = Distribution coefficient, log D at pH 7.4; assay type: physicochemical; settings: octanol/water
[8] = Cmax in rat at 3 mg/kg, po; assay type: ADME, organism-based; design: dose 3 mg/kg, route oral; settings: in vivo
Method in brief: (§2)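 Oral dosing with drug levels measured in blood. Cmax, Tmax and AUC normalised to dose were derived from the blood concentration–time profile.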

[9] = Tmax in rat at 3 mg/kg, po; assay type: ADME, organism-based; design: dose 3 mg/kg, route oral; settings: in vivo; method in brief: as §2
Rattus norvegicus [10] = assay: AUC in rat at 3 mg/kg, po; assay type: ADME, organism-based, Plasma; design: dose 3 mg/kg, route oral; settings: in vivo; method in brief: as §2
Rattus norvegicus [11] = assay: AUC/dose in rat at 3 mg/kg, po; assay type: ADME, organism-based, Plasma; design: dose 3 mg/kg, route oral; settings: in vivo; method in brief: as §2
Rattus norvegicus [12] = species on record: Rattus norvegicus; assay: Activity against Freund's complete adjuvant-induced inflammatory pain in rat; assay type: functional

Prostaglandin E2 receptor EP3 subtype (Homo sapiens), sequence (P43115 whole entry, looked up): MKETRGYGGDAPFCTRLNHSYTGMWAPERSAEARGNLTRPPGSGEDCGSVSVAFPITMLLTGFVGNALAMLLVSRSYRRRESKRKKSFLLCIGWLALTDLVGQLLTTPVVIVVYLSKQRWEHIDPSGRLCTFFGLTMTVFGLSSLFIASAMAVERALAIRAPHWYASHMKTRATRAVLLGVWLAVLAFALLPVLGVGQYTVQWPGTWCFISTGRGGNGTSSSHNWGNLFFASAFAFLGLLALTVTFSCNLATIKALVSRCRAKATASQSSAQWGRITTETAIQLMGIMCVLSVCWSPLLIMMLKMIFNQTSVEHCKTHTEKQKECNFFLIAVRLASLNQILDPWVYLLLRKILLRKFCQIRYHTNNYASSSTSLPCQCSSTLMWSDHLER
Cytochrome P450 2D6, sequence (P10635 whole entry): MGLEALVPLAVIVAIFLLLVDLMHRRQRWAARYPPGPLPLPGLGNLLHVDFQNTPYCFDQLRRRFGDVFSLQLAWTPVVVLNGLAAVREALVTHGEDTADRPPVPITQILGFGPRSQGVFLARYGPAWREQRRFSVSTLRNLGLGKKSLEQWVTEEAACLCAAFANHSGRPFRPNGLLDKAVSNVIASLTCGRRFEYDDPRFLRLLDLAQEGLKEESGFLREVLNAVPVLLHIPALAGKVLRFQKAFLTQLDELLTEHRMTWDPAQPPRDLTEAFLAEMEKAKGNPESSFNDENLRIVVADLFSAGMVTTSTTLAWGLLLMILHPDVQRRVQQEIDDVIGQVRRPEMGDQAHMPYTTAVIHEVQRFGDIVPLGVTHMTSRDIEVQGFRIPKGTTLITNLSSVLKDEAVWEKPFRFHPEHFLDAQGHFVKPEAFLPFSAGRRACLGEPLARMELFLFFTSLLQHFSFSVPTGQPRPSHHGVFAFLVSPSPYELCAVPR
Cytochrome P450 3A4, sequence (P08684 whole entry): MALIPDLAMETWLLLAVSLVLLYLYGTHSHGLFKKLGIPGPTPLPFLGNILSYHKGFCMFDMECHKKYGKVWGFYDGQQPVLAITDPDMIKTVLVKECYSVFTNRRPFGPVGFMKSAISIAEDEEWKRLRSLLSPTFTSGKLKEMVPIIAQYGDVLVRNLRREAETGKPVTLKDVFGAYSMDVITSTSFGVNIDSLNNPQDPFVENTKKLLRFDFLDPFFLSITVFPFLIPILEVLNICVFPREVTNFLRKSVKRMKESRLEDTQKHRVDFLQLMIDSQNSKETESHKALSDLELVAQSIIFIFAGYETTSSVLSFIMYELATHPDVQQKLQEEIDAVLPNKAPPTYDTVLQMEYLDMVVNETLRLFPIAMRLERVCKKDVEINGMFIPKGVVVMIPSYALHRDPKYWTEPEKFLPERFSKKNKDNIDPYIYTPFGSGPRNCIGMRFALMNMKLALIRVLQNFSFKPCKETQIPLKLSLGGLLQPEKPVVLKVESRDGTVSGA
Cytochrome P450 2C9, sequence (P11712 whole entry): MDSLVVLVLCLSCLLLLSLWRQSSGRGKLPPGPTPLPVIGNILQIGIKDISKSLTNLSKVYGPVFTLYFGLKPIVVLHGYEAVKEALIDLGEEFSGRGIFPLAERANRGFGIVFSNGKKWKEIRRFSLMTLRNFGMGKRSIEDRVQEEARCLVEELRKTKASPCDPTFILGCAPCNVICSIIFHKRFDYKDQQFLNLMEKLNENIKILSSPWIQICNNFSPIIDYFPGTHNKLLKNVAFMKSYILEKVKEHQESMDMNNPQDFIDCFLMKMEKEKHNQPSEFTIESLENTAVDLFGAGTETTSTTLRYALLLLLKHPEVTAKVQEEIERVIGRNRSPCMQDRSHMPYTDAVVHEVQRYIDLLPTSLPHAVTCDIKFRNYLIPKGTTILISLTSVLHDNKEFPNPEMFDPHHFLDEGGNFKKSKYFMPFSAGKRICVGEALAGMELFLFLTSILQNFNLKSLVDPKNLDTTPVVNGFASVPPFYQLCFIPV
Cytochrome P450 2C19, sequence (P33261 whole entry): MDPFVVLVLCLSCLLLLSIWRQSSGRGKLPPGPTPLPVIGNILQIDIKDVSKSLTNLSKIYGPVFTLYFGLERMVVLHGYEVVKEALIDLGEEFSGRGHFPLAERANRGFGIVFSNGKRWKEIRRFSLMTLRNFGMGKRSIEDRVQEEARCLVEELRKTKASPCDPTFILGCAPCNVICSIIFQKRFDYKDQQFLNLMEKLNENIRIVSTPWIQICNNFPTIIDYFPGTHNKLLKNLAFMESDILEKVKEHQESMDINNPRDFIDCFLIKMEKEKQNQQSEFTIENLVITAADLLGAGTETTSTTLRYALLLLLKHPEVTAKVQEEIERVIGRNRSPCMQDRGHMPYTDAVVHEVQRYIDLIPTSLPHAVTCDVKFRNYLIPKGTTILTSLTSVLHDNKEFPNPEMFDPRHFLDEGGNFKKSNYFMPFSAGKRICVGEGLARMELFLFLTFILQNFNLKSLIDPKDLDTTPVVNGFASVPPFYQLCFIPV

| Ki [1] | IC50 [2] | Compound | also measured |
| --- | --- | --- | --- |
| > 2 µM | – | CC(=O)Nc1cc(C(=O)O)nn1Cc1cc(Br)ccc1OCc1ccccc1 | – |
| > 2 µM | – | O=C(O)c1cnn(Cc2cc(Br)ccc2OCc2ccccc2)c1 | – |
| > 2 µM | 1.23 µM | Cc1cc(C(=O)O)nn1Cc1cc(Br)ccc1OCc1ccc(C(C)(C)C)cc1 | – |
| 0.00832 µM | – | Cc1cc(C(=O)O)nn1Cc1ccccc1OCc1ccc(Cl)cc1Cl | Ki [3]: > 2 µM |
| 0.0151 µM | 0.00646 µM | Cc1cc(C(=O)O)nn1Cc1cc(Br)ccc1OCc1ccccc1 | solubility [4]: 850 µg/mL (≈ 2120 µM); IC50 (Cytochrome P450 1A2): 21 µM; IC50 (Cytochrome P450 2C9): > 100 µM; IC50 (Cytochrome P450 2C19): > 100 µM; IC50 (Cytochrome P450 2D6): > 100 µM; IC50 (Cytochrome P450 3A4): > 100 µM; CL (Liver microsomes [5]): < 0.5 mL/min/g; CL (Liver microsomes [6]): 0.6 mL/min/g; logD [7]: 1.15; Cmax [8]: 5.69 µM; Tmax [9]: 30 min; AUC (Rattus norvegicus [10]): 16.3 µM·h; AUC/dose (Rattus norvegicus [11]): 124 kg·min/L; ED50 (Rattus norvegicus [12]): 1.3 mg/kg |
| 0.00871 µM | 0.00871 µM | Cc1cc(C(=O)O)nn1Cc1cc(Br)ccc1OCc1ccc(Cl)cc1 | – |
| 0.105 µM | 0.0148 µM | Cc1cc(C(=O)O)nn1Cc1cc(Br)ccc1OCc1c(F)cccc1F | – |
| > 2 µM | 5.25 µM | Cc1cc(C(=O)O)nn1Cc1cc(Br)ccc1OCc1cc(C(F)(F)F)cc(C(F)(F)F)c1 | – |
| 0.427 µM | 0.115 µM | Cc1cc(C(=O)O)nn1Cc1cc(Br)ccc1OCc1cccc(Cl)c1 | – |
| 0.00055 µM | – | Cc1cc(C(=O)O)nn1Cc1cc(Cl)ccc1OCc1ccc(Cl)cc1Cl | Ki [3]: > 2 µM |
| > 2 µM | 0.457 µM | O=C(O)c1nn(Cc2cc(Br)ccc2OCc2ccccc2)cc1Br | – |
| > 2 µM | – | O=C(O)c1nn(Cc2cc(Br)ccc2OCc2ccccc2)cc1Cl | – |
| 0.0204 µM | – | Cc1cc(C(=O)O)nn1Cc1cc(F)ccc1OCc1ccc(Cl)cc1Cl | – |
| 1.35 µM | 0.427 µM | Cc1cn(Cc2cc(Br)ccc2OCc2ccccc2)nc1C(=O)O | – |
| 1.12 µM | – | Cc1cc(C(=O)O)nn1Cc1cc(Br)ccc1OCc1cc(Cl)cc(Cl)c1 | – |
| 0.339 µM | – | Cc1cc(C(=O)O)nn1Cc1cc(Br)ccc1OCc1cccc([N+](=O)[O-])c1 | – |
| > 2 µM | – | O=C(O)c1ccnn1Cc1cc(Br)ccc1OCc1ccccc1 | – |
| 0.00126 µM | 0.00355 µM | O=C(O)c1cccc(-c2sccc2-c2cc(Cl)ccc2OCc2ccccc2)c1 | – |
| > 2 µM | 0.676 µM | O=C(O)c1nn(Cc2cc(Br)ccc2OCc2ccccc2)cc1CO | – |
| > 2 µM | 0.575 µM | Cc1cc(C(=O)O)nn1Cc1cc(Br)ccc1OCc1ccc(Cl)c(C(F)(F)F)c1 | – |

| Ki [1] | IC50 [2] | Compound | also measured |
| --- | --- | --- | --- |
| 0.00263 µM | 0.000525 µM | Cc1cc(C(=O)O)nn1Cc1cc(Br)ccc1OCc1ccc(F)cc1F | – |
| 0.525 µM | 0.126 µM | Cc1cccc(COc2ccc(Br)cc2Cn2nc(C(=O)O)cc2C)c1 | – |
| 0.0288 µM | 0.00316 µM | Cc1cc(C(=O)O)nn1Cc1cc(Br)ccc1OCc1ccccc1Cl | – |
| > 2 µM | – | O=C(O)c1cncn1Cc1cc(Br)ccc1OCc1ccccc1 | – |
| 0.00049 µM | 0.000132 µM | Cc1cc(C(=O)O)nn1Cc1cc(Br)ccc1OCc1ccc(Cl)cc1Cl | – |
| 0.00112 µM | – | Cc1cc(C(=O)O)nn1Cc1cc(Cl)ccc1OCc1ccc(F)cc1F | Ki [3]: > 2 µM |
| 0.617 µM | 0.195 µM | O=C(O)c1cc(-c2cccs2)n(Cc2cc(Br)ccc2OCc2ccccc2)n1 | – |
| 0.977 µM | – | CCCCc1cc(C(=O)O)nn1Cc1cc(Br)ccc1OCc1ccccc1 | – |
| 0.055 µM | 0.00977 µM | O=C(O)c1ccn(Cc2cc(Br)ccc2OCc2ccccc2)n1 | – |
| 1.1 µM | 0.309 µM | Cc1cc(C(=O)O)nn1Cc1cc(Br)ccc1OCc1cccc(C(F)(F)F)c1 | – |
| > 2 µM | – | O=C(O)c1cn(Cc2cc(Br)ccc2OCc2ccccc2)cn1 | – |
| 0.00794 µM | – | Cc1cc(C(=O)O)nn1Cc1cc(F)ccc1OCc1ccc(F)cc1F | Ki [3]: > 2 µM |
| > 2 µM | 2.57 µM | O=C(O)c1nn(Cc2cc(Br)ccc2OCc2ccccc2)cc1C(F)(F)F | – |
| 0.0977 µM | 0.0355 µM | Cc1cc(C(=O)O)nn1Cc1cc(Br)ccc1OCc1ccc(C(F)(F)F)cc1 | – |
| 0.129 µM | 0.0178 µM | Cc1cc(C(=O)O)nn1Cc1cc(Br)ccc1OCc1cccc(Br)c1 | – |
| 0.692 µM | 0.123 µM | O=C(O)c1nn(Cc2cc(Br)ccc2OCc2ccccc2)cc1F | – |
| 0.0692 µM | – | COc1ccccc1COc1ccc(Br)cc1Cn1nc(C(=O)O)cc1C | – |
| > 2 µM | – | O=C(O)c1cn(Cc2cc(Br)ccc2OCc2ccccc2)nn1 | – |
| 0.0117 µM | 0.00741 µM | Cc1cc(C(=O)O)nn1Cc1cc(Br)ccc1OCc1ccc(F)cc1 | – |
